Measurements of several laboratories.
STK38: Serine/threonine-protein kinase 38 (STK38, Homo sapiens, UniProt Q15208)
Nos2: Nitric oxide synthase, inducible (Nos2, Mus musculus, UniProt P29477)

Structure (SMILES)	target	read-out	action	technique	concentration	measurement	value
COc1cc(Nc2ncc(F)c(Nc3ccc4c(n3)NC(=O)C(C)(C)O4)n2)cc(OC)c1OC	Citron Rho-interacting kinase (CIT, Homo sapiens, UniProt O14578)	binding			10 µM	inhibition	99%
Cc1nn(C)cc1-c1nc2c(N3CCN(Cc4ccc(Cl)cc4)CC3)c(Cl)cnc2[nH]1	STK38	binding		competition with immobilised ligand	1 µM	remaining binding	86%
COc1ncccc1-c1cnn2ccc(N3CCN(C(=O)OC(C)C)CC3)nc12	STK38	binding		competition with immobilised ligand	1 µM	remaining binding	84%
c1ccc(C(NCCNC(c2ccccc2)c2ccccc2)c2ccccc2)cc1	Nos2	enzyme activity	inhibitor		10 µM	inhibition	3%
Cc1sc2c(c1C)C(c1ccc(Cl)cc1)=N[C@@H](CC(=O)OC(C)(C)C)c1nnc(C)n1-2	Stimulator of interferon genes protein (STING1, Homo sapiens, UniProt Q86WV6, H232R)	thermal stability		DSF	50 µM	ΔTm	-0.5 °C
C[C@H](C(=O)N[C@H]1COc2ccccc2[C@@H]1S(C)(=O)=O)c1ccc(F)cc1	Nos2	enzyme activity	inhibitor		10 µM	inhibition	3%
C#Cc1n[nH]c2c(-c3cn(C(C)c4ccccn4)c(=O)[nH]c3=O)cc(F)cc12 (centres unmarked)	Proto-oncogene tyrosine-protein kinase receptor Ret (RET, Homo sapiens, UniProt P07949, V804L)	enzyme activity	inhibitor		1 µM	inhibition	4.9%
Nc1ncc(-c2nc(N3CCOCC3)nc(N3CCOCC3)n2)c(C(F)F)n1	Proto-oncogene tyrosine-protein kinase receptor Ret (RET, Homo sapiens, UniProt P07949, M918T)	binding		competition with immobilised ligand	10 µM	remaining binding	78%
